From PubChem
Shown are actives, neighbours in structure and some others; about 1.7% of the full set was active somewhere.
ZTA DNA inh: counter-screen for EBNA-1 inhibitors: inhibitors of Epstein-Barr virus ZTA; ZTA-DNA binding, fluorescence polarization; inhibition, % at 11 µM; hit rate 0.15% among 320,000; AID 2234; in the data active = inhibition above about 33%
EBNA-1 inh: blocks EBNA-1 binding to DNA. EBNA-1 DNA binding, fluorescence polarization. inhibition, % at 14.8 µM. hit rate 0.34% among 300,000; in the data active = inhibition above about 28%
PP1 counter: PP1-alpha (human) inhibition in PP5 counter-screen; inhibition, % at 6.7 µM; AID 2235; purified PP1alpha, OMFP fluorescence; hit rate 0.9% among 320,000; P62136;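 active = inhibition above the mean inhibition of all tested compounds plus 3 SD, computed separately for each screening campaign, cut at about 15% in these data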
Target sequence (P62136 whole entry, looked up): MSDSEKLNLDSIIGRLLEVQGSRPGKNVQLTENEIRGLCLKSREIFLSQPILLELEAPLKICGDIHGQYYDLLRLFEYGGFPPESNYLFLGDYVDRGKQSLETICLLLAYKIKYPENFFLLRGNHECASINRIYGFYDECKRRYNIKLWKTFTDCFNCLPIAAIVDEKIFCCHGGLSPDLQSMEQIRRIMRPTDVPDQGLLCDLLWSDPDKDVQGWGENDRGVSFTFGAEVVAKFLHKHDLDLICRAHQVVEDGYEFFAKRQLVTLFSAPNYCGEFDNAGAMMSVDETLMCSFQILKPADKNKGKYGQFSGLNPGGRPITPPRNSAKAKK
core dimer inh: HCV core protein dimerization inhibition | inhibition, % at 5 µM | TR-FRET GST/Flag-core106 dimerization, 1536-well | hit rate 0.33% among 300,000;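 active = inhibition above the mean of all tested compounds plus 3 SD, set per screening campaign, cut at about 45% in these data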
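Material: GST/Flag-tagged HCV core106 proteins. Incubation: 4 h, 22.5 °C incubation. Read-out basis: inhibition (%) from 671 over 617 nm ratio. Measured by: TR-FRET, excitation 340 nm, emission 617 and 671 nm.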
PP5 inh: blocks human protein phosphatase 5 activity; P53041; purified PP5c, OMFP substrate fluorescence; inhibition, % at 6.7 µM; hit rate 0.18% among 320,000; AID 1987;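 active = inhibition above the campaign's mean inhibition across all tested compounds plus 3 SD, cut at about 9.5% in these data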;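 note: 0% = DMSO only and 100% = 100 µM cantharidin control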
EBNA-1 confirm: EBNA-1 (EBV) inhibition, confirmation; hit rate 35% among 830; Recombinant EBNA-1 DBD, Cy5-DNA fluorescence polarization; AID 2292; shares compounds with EBNA-1 inh; inhibition, % at 14.8 µM;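 active = mean inhibition across replicates above a set limit taken from the earlier primary screen, cut at about 28% in these data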;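 note: plate controls were EBNA-1 protein with DMSO for no effect and wells lacking EBNA-1 for full effect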
ZTA counter trip: blocks Epstein-Barr virus ZTA in triplicate, EBNA-1 counter-screen; inhibition, % at 11.1 µM; 830 tested, under 10 active; AID 2328; shares compounds with EBNA-1 inh; Zta-ZRE DNA binding, Cy5 fluorescence polarization;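 active = mean inhibition over triplicates above a set limit taken from the primary EBNA-1 screen, cut at about 37% in these data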;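 note: purified full length Zta protein with Cy5 labeled ZRE DNA probe; 0% = Zta with DMSO and 100% = wells lacking Zta protein; inhibitors lower polarization by freeing the labeled DNA probe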
The depositor's hits bear a star; / = no result given.

SMILES | ZTA DNA inh | EBNA-1 inh | PP1 counter | core dimer inh | PP5 inh | EBNA-1 confirm | ZTA counter trip
O=C(N/C(=C/c1ccc(Br)cc1)c1nc2ccccc2[nH]1)c1ccco1 | 18 | 31* | 2 | -4 | 1 | 82* | 18
COc1ccccc1CCNC(=O)c1ccc(NC(=O)CC2SC(N3CCCCC3)=NC2=O)cc1 (stereo not given) | -13 | / | -2 | / | -3 | / | /
COCCCNC(=O)c1c(N)n(-c2ccc(S(N)(=O)=O)cc2)c2nc3ccccc3nc12 | 25 | 113* | 1 | -1 | 5 | 65* | -13
CC(c1ccco1)N(C(=O)c1cccc(S(=O)(=O)N(C)C)c1)c1ccccn1 (stereo not given) | -19 | -8 | -3 | 0 | 2 | / | /
CC(=O)C1=C(O)C(=O)N(CCCn2ccnc2)C1c1ccc(Br)cc1 (stereo not given) | 11 | 40* | -4 | -7 | 3 | 9 | 6
Nc1[nH]n2c(=O)cc(-c3ccccc3)nc2c1N=Nc1ccccc1 | 6 | -6 | 9 | -5 | 2 | / | /
Cc1cc(=O)oc2c(C)c(OC3CCCCC3=O)ccc12 (stereo not given) | 0 | 3 | 0 | 2 | 0 | / | /
Cc1cccn2c(=O)c3cc(C#N)c(=NC(=O)c4ccco4)n(Cc4ccco4)c3nc12 | 23 | 12 | -2 | 27 | 2 | / | /
Cn1cnnc1SCC(=O)Nc1sccc1C#N | -8 | 9 | -7 | -7 | 2 | / | /
Cc1nn(-c2ccccc2)c2sc(C(=O)OCn3nnc4ccccc4c3=O)cc12 | -23 | 35* | -1 | 4 | 1 | -3 | -4
COc1ccc(O)c(-c2cc(C(F)(F)C(F)F)nc(-c3ccccc3)n2)c1 | -4 | 31* | -2 | -3 | 1 | 8 | 4
O=c1c2ccccc2nc(SCc2nc3ccccc3s2)n1Cc1ccco1 | -6 | 49* | 1 | 3 | 2 | 4 | 6
Cc1ccc(N=Nc2ccc(O)c3ncccc23)cc1 | 6 | -11 | 9 | 1 | 5 | / | /
O=C(CN1C(=O)S/C(=C\C=C\c2ccccc2)C1=O)Nc1ccc(O)cc1 | -18 | 52* | 13 | 37 | 2 | 7 | -2
Cc1ccc(NC(=O)Cn2c(=O)c3cccn3c3ccccc32)c(Cl)c1 | -1 | -3 | 2 | -1 | -1 | / | /
Cc1ccc(/C=C2\SC(=S)N(CCC(=O)NNC(=O)c3cccc(O)c3)C2=O)cc1 | -4 | 8 | 4 | 22 | 0 | / | /
COc1ccc(/C=N/n2cnc3c([nH]c4ccccc43)c2=O)cc1CO | 18 | 29* | 4 | -2 | 0 | 24 | 5
Cc1ccc(S(=O)(=O)/N=C(\N)Nc2nc(C)c3cc(C)c(C)cc3n2)cc1 | 8 | 38* | 11 | 9 | 0 | 0 | -12
O=C(NNC(=O)C1CCN(S(=O)(=O)c2ccc(Cl)cc2)CC1)c1ccc(S(=O)(=O)N2CCCCC2)cc1 | 30 | 31* | -2 | 4 | 1 | 18 | -7
O=C1COc2ccc(-c3csc(=Nc4ccc(OC(F)F)cc4)n3CC3CCCO3)cc2N1 (stereo not given) | -7 | 6 | 2 | 3 | 3 | / | /
c1cc2c3c(cccc3c1)NC1(CCC3(CC1)Nc1cccc4cccc(c14)N3)N2 | -5 | -10 | 6 | -1 | 6 | / | /
O=C(N/N=C/c1cccnc1)c1cc(-c2ccc(Cl)cc2)nc2ccccc12 | -12 | -1 | -2 | -4 | 4 | / | /
CCCc1c2ccccc2nc2ccccc12 | -13 | 1 | -2 | -19 | 4 | / | /
O=C(Nc1ccc(F)c(Cl)c1)c1ccccc1 | -10 | 4 | -2 | 6 | 2 | / | /
O=C(Nc1cc(S(=O)(=O)N2CCCCC2)ccc1N1CCOCC1)c1ccc(C(F)(F)F)cc1 | -1 | / | 2 | / | 2 | / | /
COc1cccc(-n2nnc3c(=O)n(Cc4ccc(Br)cc4)cnc32)c1 | 7 | 35* | -2 | 11 | 1 | 7 | 8
O=C(N/N=C/c1cccnc1)c1ccc(CN2c3cccc4cccc(c34)S2(=O)=O)cc1 | -7 | -8 | -1 | 4 | 1 | / | /
CS(=O)(=O)c1ccc(-c2cccc(NC(=O)COc3ccccc3)c2)nn1 | -9 | -6 | -3 | 0 | -1 | / | /
O=C(CSc1nc2ccccc2s1)Nc1nccs1 | 1 | 65* | -3 | 1 | 1 | 11 | -1
